Here are results for four compounds from ChEMBL document CHEMBL1914454, “Novel N-linked aminopiperidine inhibitors of bacterial topoisomerase type II: broad-spectrum antibacterial agents with reduced hERG activity” (J Med Chem, 2011).

The subject of one series is Mus musculus. Briefly: AUC (infinity) in Staphylococcus aureus ARC516 infected in CD1 mouse neutropenic thigh infection model at 20 mg/kg, ip qd by LC-MS/MS analysis. Type of series: ADME, organism-based. Set-up: time infinity, dose 20 mg/kg, route intraperitoneal. Particulars: in vivo. The gist of the method:
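Exposure in neutropenic CD-1 mice thigh-infected with S. aureus ARC516 (target 5 × 10⁵ cfu/thigh), dosed ip once daily from 2 h post-infection. Groups of three killed at timed intervals; blood taken by cardiac puncture. Plasma drug measured by LC-MS/MS; parameters from a noncompartmental model.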

Series [1] relates to Staphylococcus aureus. Briefly: Antibacterial activity against Staphylococcus aureus ARC516 infected in CD1 mouse neutropenic thigh infection model assessed as 1 log reduction in colony forming unit per […] at 20 mg/kg, ip qd administered 2 hrs post-infection measured 24 hrs post-treatment relative to vehicle treated control. The class given is functional. Particulars: route intraperitoneal. The essentials:
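Mice rendered neutropenic with ip cyclophosphamide (150 mg/kg 4 days and 100 mg/kg 1 day before infection), then infected with MSSA ARC516 at a target 5 × 10⁵ cfu/thigh. Groups of five dosed ip once daily from 2 h post-infection; vehicle group of five. At 24 h after treatment start, thighs homogenized and plated on tryptic soy agar, 37 °C overnight, cfu counted.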

For series [2], the system named is Staphylococcus aureus. Briefly: Antibacterial activity against methicillin-susceptible Staphylococcus aureus after 18 to 24 hrs by broth microdilution method. Type of series: functional. The essentials: (§1)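 Broth microdilution following CLSI guidelines in Mueller Hinton broth. Compounds in DMSO, diluted to 2% DMSO final, 11 doubling dilutions from 64 to 0.06 μg/mL. Incubated at 35 °C for 18−24 h; growth read by absorbance at 620 nm.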
On the technique in general: Broth dilution looks for growth in wells or tubes with falling amounts of substance.

The next series concerns Pseudomonas aeruginosa. Briefly: Antibacterial activity against Pseudomonas aeruginosa PAO1 after 18 to 24 hrs by broth microdilution method. Type of series: functional. The gist of the method: as §1
Series [3] concerns the target Voltage-gated inwardly rectifying potassium channel KCNH2 (Homo sapiens, UniProt Q12809). Briefly: Inhibition of human ERG by ionworks HT assay. For orientation: In patch-clamp work, channel activity is measured electrically.
The next series concerns Escherichia coli. Briefly: Antibacterial activity against Escherichia coli W3110 after 18 to 24 hrs by broth microdilution method. Type of series: functional. The note with it: K-12 substr. W3110. The essentials: as §1
Series [4] can be described thus: Octanol-phosphate buffer partition coefficient, log D of the compound at pH 7.4 by LC/MS/UV analysis. The note with it: octanol/phosphate buffer.
The next series relates to Streptococcus pneumoniae. Briefly: Antibacterial activity against penicillin-susceptible Streptococcus pneumoniae D39 after 18 to 24 hrs by broth microdilution method. Type of series: functional. The essentials:
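CLSI broth microdilution in 2.2% (w/v) Mueller Hinton broth with 0.65% (v/v) lysed horse blood. Compounds diluted from DMSO to 2% DMSO final, 11 doubling dilutions from 64 to 0.06 μg/mL. Incubated at 35 °C for 18−24 h; read at 620 nm.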

The nature of series [5]: Inhibition of Escherichia coli ATPase activity of topoisomerase 4 ParC/ParE subunit assessed as reduction in inorganic phosphate production after 24 hrs by ammonium molybdate/malachite-green based assay. The gist of the method: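 Each reaction contained 0.5 nM each of E. coli ParC and ParE, 0.16 mM ATP and 0.005 mg/mL sheared salmon sperm DNA in 20 mM Tris pH 8.0 with 50 mM ammonium acetate, 8.0 mM MgCl₂, 0.5 mM EDTA, 5 mM DTT, 2.5% glycerol and 0.005% Brij-35. Compound dilution series; 24 h at room temperature. Quenched with malachite green; absorbance read at 650 nm. IC50 is the mean of three replicate experiments.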

Series [6] can be described thus: Fraction unbound in human plasma at 10 uM after 16 hrs by equilibrium dialysis.

Values after ≈ are worked out from the molar mass of the structure shown.

Voltage-gated inwardly rectifying potassium channel KCNH2, sequence (Q12809 whole entry): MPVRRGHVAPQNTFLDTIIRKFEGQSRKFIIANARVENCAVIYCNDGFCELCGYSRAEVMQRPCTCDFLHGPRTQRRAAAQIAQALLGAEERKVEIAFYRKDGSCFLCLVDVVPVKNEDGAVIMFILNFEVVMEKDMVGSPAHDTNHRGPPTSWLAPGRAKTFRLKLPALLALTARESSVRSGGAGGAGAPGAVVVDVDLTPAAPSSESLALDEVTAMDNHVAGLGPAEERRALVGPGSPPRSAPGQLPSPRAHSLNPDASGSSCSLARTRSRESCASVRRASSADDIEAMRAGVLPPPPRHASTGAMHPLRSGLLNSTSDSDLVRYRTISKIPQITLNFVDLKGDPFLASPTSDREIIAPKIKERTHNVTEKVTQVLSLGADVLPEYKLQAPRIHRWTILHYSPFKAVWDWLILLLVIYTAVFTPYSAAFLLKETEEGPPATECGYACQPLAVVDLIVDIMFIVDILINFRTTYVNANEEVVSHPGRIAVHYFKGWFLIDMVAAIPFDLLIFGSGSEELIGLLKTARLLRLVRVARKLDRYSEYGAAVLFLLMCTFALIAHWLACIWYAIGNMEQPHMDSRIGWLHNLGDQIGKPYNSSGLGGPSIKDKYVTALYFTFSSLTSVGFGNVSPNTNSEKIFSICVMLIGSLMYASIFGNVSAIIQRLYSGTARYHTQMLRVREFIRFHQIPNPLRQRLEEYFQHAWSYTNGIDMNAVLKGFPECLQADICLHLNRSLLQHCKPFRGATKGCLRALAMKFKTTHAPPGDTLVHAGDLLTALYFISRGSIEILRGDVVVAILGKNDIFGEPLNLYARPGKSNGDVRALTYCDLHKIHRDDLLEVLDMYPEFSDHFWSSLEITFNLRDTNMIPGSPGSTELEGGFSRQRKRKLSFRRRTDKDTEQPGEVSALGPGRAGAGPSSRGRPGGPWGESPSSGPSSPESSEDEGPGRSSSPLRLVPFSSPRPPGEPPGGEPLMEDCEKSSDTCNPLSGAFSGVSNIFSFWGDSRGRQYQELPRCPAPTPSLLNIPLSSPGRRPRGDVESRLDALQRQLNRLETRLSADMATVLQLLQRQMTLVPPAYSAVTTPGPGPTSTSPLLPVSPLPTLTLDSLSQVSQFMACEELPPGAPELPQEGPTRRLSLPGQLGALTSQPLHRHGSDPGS

For the compound `C[C@H]1COc2c(N3CCN(C)CC3)c(F)cc3c(=O)c(C(=O)O)cn1c23.C[C@H]1COc2c(N3CCN(C)CC3)c(F)cc3c(=O)c(C(=O)O)cn1c23.O` [LEVOFLOXACIN], the AUC in the series on Mus musculus turned out to be 2.5 µg/h/mL. Also, the FC in the series with Staphylococcus aureus [1] is given as 1.46.

For the compound `COc1ncc2ccc(=O)n(CCN3CCC(NCc4cc5c(cn4)OCCO5)CC3)c2n1`, the MIC in the series on Staphylococcus aureus [2] is 0.13 µg/mL (≈ 0.287 µM); with Pseudomonas aeruginosa, above 8 µg/mL; with Escherichia coli, 2 µg/mL (≈ 4.42 µM); against Streptococcus pneumoniae, 0.25 µg/mL (≈ 0.552 µM). The IC50 came to 206 µM in series [3] and 0.013 µM in [5]. In [4], this compound displayed a logD of 0.2. In addition, the fraction unbound at 16 h, 10 µM in [6] stood at 0.27.

With `COc1ccc2ccc(=O)n(CCN3CCC(NCc4cc5c(cn4)OCCO5)CC3)c2c1`, the MIC in the series on Staphylococcus aureus [2] is 0.03 µg/mL (≈ 0.0666 µM); against Pseudomonas aeruginosa it was above 8 µg/mL; in the series with Escherichia coli, 1.5 µg/mL (≈ 3.33 µM); against Streptococcus pneumoniae it was 0.06 µg/mL (≈ 0.133 µM). Also, the results for the IC50 in series [3] and in [5] were 34 µM and 0.022 µM, respectively. The compound further had a logD in [4] of 1.32. For the same compound, the fraction unbound at 16 h, 10 µM in series [6] was 0.31.

For `COc1ccc2c(c1)N(CCN1CCC(NCc3ccc4c(n3)NC(=O)CO4)CC1)C(=O)CC2`, the MIC in the series with Staphylococcus aureus [2], against Pseudomonas aeruginosa, in the series with Escherichia coli and in the series with Streptococcus pneumoniae was above 8 µg/mL throughout. Besides, the 50% inhibitory concentration (IC50) in series [3] was 29 µM; in series [5], 0.78 µM. This compound also had a logD in series [4] of 0.66. Further, the unbound share (fraction unbound) at 16 h, 10 µM in [6] was 0.04.

As a reminder, the MIC is the smallest concentration in the dilution series that meets the test's criterion for growth inhibition. By IC50 is commonly meant the midpoint of a concentration-inhibition curve. Broadly, the logD is the decadic logarithm of the distribution of all forms, ionised or not, between an organic phase and buffer at a given pH. Low readings indicate lower lipophilicity, high ones higher lipophilicity. Usually fraction unbound stands for the share of the substance not bound to proteins or other matrix. High values mean weak binding, low ones extensive binding.
